Screens: PubChem, several laboratories
PglD inh: blocks C. jejuni PglD acetyltransferase activity. purified PglD enzyme, DTNB colorimetric CoA detection. inhibition, % at 12.5 µM. actives 0.098% (n = 360,000); in the data active means inhibition above about 16%, passing the limit was not always enough; inconclusive means no clear call, values can overlap the other calls
PvdQ acylase: P. aeruginosa PvdQ acylase inhibition | AID 488965 | purified PvdQ acylase, fluorescence plate reader | actives 0.063% (n = 340,000) | inhibition, % at 10 µM; in the data active means inhibition above about 30%, passing the limit was not always enough; inconclusive means no clear call, values can overlap the other calls;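 further: 0% = vehicle neutral wells and 100% = reference inhibitor wells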
VIM-2 inhibitor: blocks Pseudomonas aeruginosa VIM-2 metallo-beta-lactamase. purified VIM-2, nitrocefin hydrolysis, epi-absorbance fluorescence. inhibition, % at 5.6 µM. actives 0.89% (n = 290,000). AID 1527;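 active means inhibition above the mean of all tested compounds plus 3 SD, cutoff set per screening run, cut at about 7.5% in these data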;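 further: red hydrolysis product quenches plate fluorescence so inhibitors raise well fluorescence; 0% = enzyme with DMSO and 100% = DMSO without enzyme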
ERp5 block: ERp5 (human) disulfide isomerase inhibition. inhibition, % at 9.99 µM. Q15084. actives 0.05% (n = 350,000). ERp5 insulin aggregation, absorbance 650 nm, 90 min. AID 651711;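 active means mean replicate inhibition above about 25%, with every replicate also reaching it, limit read from the data, passing the limit was not always enough; inconclusive means only one of those two criteria met; inactive means neither criterion met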
Target sequence (Q15084 whole entry, looked up): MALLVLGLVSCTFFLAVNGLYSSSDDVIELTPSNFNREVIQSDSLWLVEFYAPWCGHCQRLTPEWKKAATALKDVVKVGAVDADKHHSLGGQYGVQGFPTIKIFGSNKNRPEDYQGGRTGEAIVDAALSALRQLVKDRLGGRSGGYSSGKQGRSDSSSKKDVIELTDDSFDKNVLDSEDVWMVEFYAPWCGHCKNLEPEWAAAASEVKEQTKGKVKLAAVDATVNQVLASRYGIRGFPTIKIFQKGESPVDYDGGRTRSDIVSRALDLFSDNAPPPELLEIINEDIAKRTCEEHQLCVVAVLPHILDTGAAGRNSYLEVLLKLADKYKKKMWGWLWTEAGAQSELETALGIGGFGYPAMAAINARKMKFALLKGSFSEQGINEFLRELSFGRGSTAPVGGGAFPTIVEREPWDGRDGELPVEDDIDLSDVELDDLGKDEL
PDI inh: inhibitors of human protein disulfide isomerase | PDI insulin aggregation turbidity, A650, 90 min | P07237 | AID 588391 | actives 0.052% (n = 350,000) | inhibition, % at 10 µM;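 active means mean inhibition across replicates of 30% or more, whatever share of single replicates reach that level; inconclusive means mean inhibition below 30% while every single replicate reaches 30%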
IMP-1 inhibitor: blocks Pseudomonas aeruginosa IMP-1 metallo-beta-lactamase | purified IMP-1, nitrocefin hydrolysis, epi-absorbance fluorescence | inhibition, % at 5.6 µM | actives 0.45% (n = 290,000) | AID 1556;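 active means inhibition above the mean plus 3 SD of all compounds in the same screening run, cut at about 4.5% in these data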;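 further: 0% = IMP-1 with DMSO and 100% = DMSO wells lacking enzyme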
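System: purified recombinant IMP-1 beta-lactamase. Medium: Zinc- and detergent-supplemented HEPES buffer, pH 7.1. Compound: one 5.6 µM dose […]. Schedule: 15 min preincubation plus 25 min reaction at 25 °C. Technique: Epi-absorbance fluorescence, 480 nm excitation, 530 nm emission.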
An asterisk follows results filed as active; ? = inconclusive; . = not tested or not shown. Only some compounds are listed: those with a hit (about 1% of all), similar ones and a draw of the others.

SMILES | PglD inh | PvdQ acylase | VIM-2 inhibitor | ERp5 block | PDI inh | IMP-1 inhibitor
Cc1ccc2cc3cc(C(=O)NCCCN4CC(C)CC(C)C4)oc3nc2c1 (stereo unspecified) | 0 | -13 | 10* | 16 | -5 | -2
Cc1cc(OCC(=O)NC2CCN(Cc3ccccc3)CC2)c2c(C)cc(=O)oc2c1 | -1 | 5 | 9.3* | 1 | -3 | -5
CC(=O)c1c2c3c(c(Br)ccc3n(C)c1=O)C(=O)c1ccccc1-2 | 1 | -1 | 31* | 1 | -1 | 6.7*
Cc1ccc(S(=O)(=O)Nc2ccc3c(c2)CC(=O)N([C@@H](C)CO)C[C@@H](C)[C@H](CN(C)S(=O)(=O)c2cccs2)O3)cc1 | 3 | . | . | 3 | . | .
CCN1CCN(CCCNC(=O)c2ccc3c(c2)NC(=O)/C(=C\c2cccc(C)c2)S3)CC1 | 1 | -5 | 4 | -6 | -9 | -3
Cc1cccc(-c2nc(Nc3ccc(N4CCOCC4)cc3)c3ccccc3n2)c1 | -1 | -19 | -1 | . | -5 | -3
O=C(c1ccccc1F)N1CC(=O)N2[C@@H](CO)[C@H](c3ccc(C#Cc4ccccc4)cc3)[C@@H]2C1 | . | . | . | -2 | . | .
O=C(N[C@H]1C=C[C@H](CC(=O)N2CCc3ccccc3C2)O[C@@H]1CO)C1CC1 | -2 | . | . | 6 | . | .
O=C(Nc1ccccn1)NC1CCCCC1 | . | -21 | 1 | . | -3 | 4.7*
CCOc1cc(/C=C2\CCCc3c2nc2ccccc2c3C(=O)O)ccc1OC | -5 | -4 | 3 | -2 | -16 | 6.9*
CN(C)c1ccc(/C=C(\NC(=O)c2ccccc2)C(=O)NCCCn2ccnc2)cc1 | 6 | 3 | -2 | 0 | -3 | 5.4*
CCc1cc(=O)oc2cc(C)cc(OC(=O)c3ccco3)c12 | 4 | -6 | 11* | . | 11 | -3
Cn1c2ccccc2c(=O)c2cc(NCCCN3CCOCC3)ccc21 | 0 | 0 | . | -1 | -13 | .
CCCCNC(=O)c1cc2c(-c3ccc(Cl)cc3)nn(C)c2s1 | 4 | -8 | -4 | -1 | -8 | -3
O=C(COC(=O)CCc1nc2ccccc2c(=O)[nH]1)Nc1c(Cl)cccc1C(F)(F)F | . | -14 | . | 26* | 3 | .
N#C/C(=C\c1c(F)cccc1Cl)S(=O)(=O)c1ccccn1 | . | 4 | -1 | -1 | 17 | -2
Cc1ccc(SCc2ccc(C(=O)Nc3cccnc3)cc2)cc1 | . | -8 | 2 | ? | -2 | 15*
Cc1cc(/C=C2\SC(=S)NC2=O)c(C)n1C1CC1 | 3 | -15 | 7.7* | . | -4 | 0
CCn1c(N2CCN(S(=O)(=O)c3ccccc3C(F)(F)F)CC2)nc2ccccc21 | 1 | 2 | -4 | . | 4 | 7.2*
O=C(O)c1nn(-c2ccc(F)cc2)ccc1=O | 10 | -18 | -1 | -1 | 4 | -5
O=C(COc1ccc2c3c(c(=O)oc2c1)CCCC3)N1C[C@H]2C[C@@H](C1)c1cccc(=O)n1C2 | -1 | -7 | 9.1* | -1 | . | 1
Cc1ccc(C)c(S(=O)(=O)Nc2ccc3oc(C)c(C(=O)O)c3c2)c1 | 4 | -25 | 2 | 1 | -2 | 6.0*
O=C(O)c1cc(O)c2c(c1)[C@H]([C@H]1c3cc(C(=O)O)cc(O)c3C(=O)c3c(O[C@@H]4O[C@H](CO)[C@@H](O)[C@H](O)[C@H]4O)cccc31)c1cccc(OC3O[C@H](CO)[C@@H](O)[C@H](O)[C@H]3O)c1C2=O (stereo partly specified) | 1 | -3 | . | -3 | 47* | .
COCCN(CCOC)c1cc(C)c(C#N)c2nc3ccccc3n12 | 6 | -5 | -2 | . | 8 | -5
CCOCCCNC(=O)c1cc2c(=O)n(CC)c3ccccc3c2s1 | -8 | 7 | 7.9* | -3 | -8 | -2
SMILES | PglD inh | PvdQ acylase | VIM-2 inhibitor | ERp5 block | PDI inh | IMP-1 inhibitor
CS(=O)(=O)Nc1ccc2c(c1)[C@@H]1C[C@H](CC(=O)O)O[C@@H](CO)[C@@H]1O2 | . | . | . | -6 | . | .
CCCn1c(=O)c2ccccc2n2c(SCCNCCO)nnc12 | 0 | 1 | 11* | 2 | 1 | -3
COc1ccc(OC)c(Nc2nc(C3CC3)nc3c2nnn3Cc2ccccc2)c1 | . | 2 | -1 | . | 0 | -3
O=C(C[C@@H]1CC[C@@H]2[C@H](COC[C@H](O)CN2Cc2cc(F)ccc2F)O1)NCc1ccc(Cl)cc1 | -4 | . | . | . | . | .
Cn1c(=O)c([N+](=O)[O-])c(NCCCn2ccnc2)c2ccccc21 | . | -14 | 7.9* | 2 | 5 | -2
CCc1c(C)n([O-])c2c([n+]1=O)CCC2 | -1 | 1 | -4 | . | 46* | -3
CCCCc1nc(Cl)c(CO)n1Cc1ccc(-c2ccccc2-c2nn[nH]n2)cc1 | 4 | -8 | -2 | 2 | -2 | -4
O=C1C2C(C(=O)N1/N=C/c1cc([N+](=O)[O-])c(O)cc1O)C1C=CC2C12CC2 (stereo unspecified) | . | -5 | -3 | 1 | 17 | -3
CO[C@H]1CN(C)C(=O)c2ccc(NS(=O)(=O)c3ccccc3)cc2OC[C@H](C)N(Cc2cccnc2)C[C@H]1C | 2 | . | . | 6 | . | .
CCCNC(=O)N1CCC2(CC1)CN(C(=O)NC1CCCC1)[C@H](CO)c1[nH]c3cc(OC)ccc3c12 | . | . | . | -2 | . | .
N#Cc1cn(Cc2ccccc2)c2ccccc12 | -5 | 35* | -4 | . | -1 | -1
CCOC(=O)c1cc(-c2ccncc2)nc2c1c(C)nn2C | . | -5 | 8.2* | . | -4 | 0
Fc1ccc(NC(=S)NCc2ccccn2)cc1 | -2 | -3 | 1 | . | 0 | 0
O=C(/C=C/c1ccco1)NC(=S)Nc1cccc(C(=O)O)c1 | 0 | -9 | -4 | 2 | 6 | 8.9*
O=C(Nc1ccc(Br)cc1)c1cc(-c2cccs2)on1 | 2 | 2 | -1 | -4 | -9 | 11*
N=c1c(C(=O)NC2CCCCC2)cc2c(=O)n3ccccc3nc2n1Cc1cccnc1 | -2 | 1 | 8.2* | 3 | 6 | -2
C[C@H](CO)N1C[C@H](C)[C@H](CN(C)Cc2ccc(Cl)c(Cl)c2)Oc2c(NS(=O)(=O)c3ccc(Cl)cc3)cccc2C1=O | -2 | . | . | 9 | . | .
Cc1cc(C)c([N+](=O)[O-])cc1-c1ccc(/C=N/c2c(-c3ccco3)nc3ccccn23)o1 | . | -3 | 4 | . | -5 | 9.2*
O=C1C=C(NNC(=O)c2ccncc2)CC(c2ccccc2)C1 (stereo unspecified) | . | -10 | 1 | -5 | -22 | 5.9*
COCCC(=O)N1CCC(Oc2ccc(C(=O)N3C[C@@H]4CCC[C@H]3C4)cc2)CC1 | 3 | 4 | 0 | -10 | 13 | 5.1*
COc1ccccc1CN(C)c1ccc(S(=O)(=O)N2CCN(C)CC2)cn1 | -3 | -8 | . | 31* | 24 | .
Cc1ccc(C(=O)N/C(=C/c2ccco2)C(=O)NCCCn2ccnc2)cc1 | -2 | -8 | -1 | . | -8 | 0
NC(CC(=O)OC1CCCCC1)C(=O)OC1CCCCC1 (stereo unspecified) | -4 | -6 | 3 | . | 0 | 5.4*
O=C(CSc1nnc(-c2ccc(O)cc2)n1Cc1ccco1)c1cccs1 | -1 | -5 | 0 | . | 0 | 2
CCn1cc(C(=O)O)c(=O)c2cc(S(=O)(=O)N(C)C)ccc21 | -2 | -10 | 8.7* | . | 2 | -2
